SMILES strings stand for the structures. Values after ≈ are worked out from the molar mass of the structure shown.

The Cmax is the peak of the concentration-time curve. For orientation: IC50 means the point on the concentration scale where inhibition reaches its midpoint. One may read the fraction unbound as free concentration divided by total concentration. High values mean weak binding, low ones extensive binding. A word on the solubility: it is the dissolved amount per volume that the medium holds. The term GI50 denotes the concentration giving 50% growth inhibition. A low value points to greater sensitivity of the cells. The term logD denotes lipophilicity at a set pH, counting ionised and neutral species. Lower therefore signals a more hydrophilic compound.

System in the first series: not listed separately
The series can be described thus: Cmax in po dosed rat. The format is ADME, organism-based. Also on record: route oral. Conditions: in vivo.
Compound `CC(=O)Nc1cc(Nc2cc(Nc3cn(CCN(C)C)cn3)n3ncc(C#N)c3n2)ccc1C` yielded a Cmax of less than 100 nM.

The compound `CC(=O)Nc1cc(Nc2cc(Nc3ccn(CCN4CCOCC4)n3)n3ncc(C#N)c3n2)ccc1C` gave a Cmax of less than 100 nM.

System in a further series: not listed separately
The series can be described thus: Intrinsic clearance in rat liver microsomes. The series is classed as ADME, Microsome. Conditions: read-out: CLH. The method, boiled down:
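Incubation with rat liver microsomes; intrinsic clearance reported in μL/min/mg.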
For the compound `CC(=O)Nc1cc(Nc2cc(NC3CC3)n3ncc(C#N)c3n2)c(F)cc1C1CC1`, the microsomal CLint worked out at 19 µL/min/mg.

For the compound `CC(=O)Nc1cc(Nc2cc(Nc3cn(CCN(C)C)cn3)n3ncc(C#N)c3n2)ccc1C`, the microsomal CLint was found to be 25 µL/min/mg.

Turning to `CC(=O)Nc1cc(Nc2cc(NC3CC3)n3ncc(C#N)c3n2)cnc1C`, the microsomal CLint came out at 50 µL/min/mg.

As to `CC(=O)Nc1cc(Nc2cc(NC3CC3)n3ncc(C#N)c3n2)ncc1C`, the microsomal CLint was less than 4 µL/min/mg.

For `CC(=O)Nc1cc(Nc2cc(Nc3cn(CCO)cn3)n3ncc(C#N)c3n2)ccc1C`, the microsomal CLint turned out to be 43 µL/min/mg.

As for `CC(=O)Nc1cc(Nc2cc(NC3CC3)n3ncc(C#N)c3n2)ccc1C(C)C`, the microsomal CLint stood at 56 µL/min/mg.

Take `CC(=O)Nc1cc(Nc2cc(Nc3ccn(CCN(C)C)n3)n3ncc(C#N)c3n2)ccc1C`: the microsomal CLint is 80 µL/min/mg.

Regarding `CC(=O)Nc1cc(Nc2cc(Nc3cn(CCN4CCOCC4)cn3)n3ncc(C#N)c3n2)ccc1C`, the microsomal CLint is 63 µL/min/mg.

With `CC(=O)Nc1cc(Nc2cc(Nc3ccn(C)n3)n3ncc(C#N)c3n2)ccc1C`, the microsomal CLint was less than 4 µL/min/mg.

For `CC(=O)Nc1cc(Nc2cc(Nc3ccn(CCO)n3)n3ncc(C#N)c3n2)ccc1C`, the microsomal CLint came to 17 µL/min/mg.

Consider `CC(=O)Nc1cc(Nc2cc(Nc3ccn(CCN4CCOCC4)n3)n3ncc(C#N)c3n2)ccc1C`, for which the microsomal CLint was found to be 31 µL/min/mg.

The target in a further series is Voltage-gated inwardly rectifying potassium channel KCNH2 (Homo sapiens, UniProt Q12809). The series can be described thus: Binding affinity to human ERG expressed in CHO cells by IonWorks assay.
Sequence of Voltage-gated inwardly rectifying potassium channel KCNH2 (Q12809 whole entry): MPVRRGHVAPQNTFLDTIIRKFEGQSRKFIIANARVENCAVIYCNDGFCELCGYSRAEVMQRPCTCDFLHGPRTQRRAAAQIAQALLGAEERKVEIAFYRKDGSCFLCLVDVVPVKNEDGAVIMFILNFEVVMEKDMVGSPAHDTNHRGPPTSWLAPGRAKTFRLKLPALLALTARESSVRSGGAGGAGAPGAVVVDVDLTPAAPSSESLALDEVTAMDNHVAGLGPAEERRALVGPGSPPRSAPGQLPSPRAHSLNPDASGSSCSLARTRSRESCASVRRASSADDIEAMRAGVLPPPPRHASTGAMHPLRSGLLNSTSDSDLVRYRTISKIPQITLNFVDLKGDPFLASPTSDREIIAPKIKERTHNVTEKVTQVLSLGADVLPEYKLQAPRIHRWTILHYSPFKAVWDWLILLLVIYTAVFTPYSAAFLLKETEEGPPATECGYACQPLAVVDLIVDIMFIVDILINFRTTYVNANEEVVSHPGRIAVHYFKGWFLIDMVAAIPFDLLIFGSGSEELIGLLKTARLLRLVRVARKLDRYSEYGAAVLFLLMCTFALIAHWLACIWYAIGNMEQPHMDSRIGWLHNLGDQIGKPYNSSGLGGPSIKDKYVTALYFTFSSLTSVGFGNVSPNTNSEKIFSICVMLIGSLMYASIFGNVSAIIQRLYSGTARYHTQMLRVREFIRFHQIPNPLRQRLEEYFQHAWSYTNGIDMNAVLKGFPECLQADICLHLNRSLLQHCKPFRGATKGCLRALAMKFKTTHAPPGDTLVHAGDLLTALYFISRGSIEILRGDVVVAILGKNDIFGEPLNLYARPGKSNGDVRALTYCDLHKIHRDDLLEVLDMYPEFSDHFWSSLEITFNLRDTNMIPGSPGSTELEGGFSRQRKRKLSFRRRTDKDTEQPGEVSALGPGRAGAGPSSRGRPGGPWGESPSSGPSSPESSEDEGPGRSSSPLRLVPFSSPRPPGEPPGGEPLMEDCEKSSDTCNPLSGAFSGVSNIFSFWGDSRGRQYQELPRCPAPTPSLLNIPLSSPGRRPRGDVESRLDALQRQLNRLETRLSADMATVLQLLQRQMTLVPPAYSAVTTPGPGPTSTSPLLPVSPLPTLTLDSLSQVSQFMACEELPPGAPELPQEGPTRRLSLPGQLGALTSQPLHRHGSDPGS
Conditions: not given
Compound `CC(=O)Nc1cc(Nc2cc(NC3CC3)n3ncc(C#N)c3n2)ccc1C(C)C` registered an IC50 greater than 33000 nM.

System in a further series: not listed separately
The series can be described thus: Fraction unbound in human plasma at 10 uM by equilibrium dialysis method.
Conditions: not given
The series is classed as ADME, cell-free.
Regarding `CC(=O)Nc1cc(Nc2cc(NC3CC3)n3ncc(C#N)c3n2)c(F)cc1C1CC1`, the fraction unbound at 10 µM was 0.096.

`CC(=O)Nc1cc(Nc2cc(NC3CC3)n3ncc(C#N)c3n2)cnc1C` gave a fraction unbound at 10 µM of 0.15.

`CC(=O)Nc1cc(Nc2cc(NC3CC3)n3ncc(C#N)c3n2)ncc1C` displayed a free fraction (fraction unbound) at 10 µM of 0.12.

With `CC(=O)Nc1cc(Nc2cc(NC3CC3)n3ncc(C#N)c3n2)ccc1C(C)C`, the fraction unbound at 10 µM amounted to 0.04.

`CC(=O)Nc1cc(Nc2cc(Nc3ccn(C)n3)n3ncc(C#N)c3n2)ccc1C` gave a fraction unbound at 10 µM of 0.12.

System in a further series: not listed separately
The series can be described thus: Aqueous solubility of the compound in phosphate buffer at pH 7.4 after 24 hrs. The series is classed as physicochemical.
Conditions: not given
For the compound `CC(=O)Nc1cc(Nc2cc(NC3CC3)n3ncc(C#N)c3n2)c(F)cc1C1CC1`, the solubility at 24 h worked out at 7 µM (≈ 2.84 µg/mL).

The compound `CC(=O)Nc1cc(Nc2cc(Nc3cn(CCN(C)C)cn3)n3ncc(C#N)c3n2)ccc1C` returned a solubility at 24 h of 84 µM (≈ 38.5 µg/mL).

In the case of `CC(=O)Nc1cc(Nc2cc(NC3CC3)n3ncc(C#N)c3n2)cnc1C`, the concentration in solution (solubility at 24 h) came to 18 µM (≈ 6.52 µg/mL). Compared with the last compound, the solubility at 24 h is about 4.7-fold lower.

With `CC(=O)Nc1cc(Nc2cc(NC3CC3)n3ncc(C#N)c3n2)ncc1C`, the concentration in solution (solubility at 24 h) came to 7 µM (≈ 2.54 µg/mL).

The compound `CC(=O)Nc1cc(Nc2cc(Nc3cn(CCO)cn3)n3ncc(C#N)c3n2)ccc1C` registered a solubility at 24 h of 83 µM (≈ 35.8 µg/mL).

The compound `CC(=O)Nc1cc(Nc2cc(NC3CC3)n3ncc(C#N)c3n2)ccc1C(C)C` showed a solubility at 24 h of less than 1 µM.

Take `CC(=O)Nc1cc(Nc2cc(Nc3ccn(CCN(C)C)n3)n3ncc(C#N)c3n2)ccc1C`: the concentration in solution (solubility at 24 h) came to 860 µM (≈ 394 µg/mL).

`CC(=O)Nc1cc(Nc2cc(Nc3cn(CCN4CCOCC4)cn3)n3ncc(C#N)c3n2)ccc1C` returned a solubility at 24 h of 120 µM (≈ 60.1 µg/mL).

Consider `CC(=O)Nc1cc(Nc2cc(Nc3ccn(C)n3)n3ncc(C#N)c3n2)ccc1C`, for which the concentration in solution (solubility at 24 h) came to 1 µM (≈ 0.401 µg/mL).

As to `CC(=O)Nc1cc(Nc2cc(Nc3ccn(CCO)n3)n3ncc(C#N)c3n2)ccc1C`, the solubility at 24 h came to 22 µM (≈ 9.49 µg/mL).

`CC(=O)Nc1cc(Nc2cc(Nc3ccn(CCN4CCOCC4)n3)n3ncc(C#N)c3n2)ccc1C` had a solubility at 24 h of 10 µM (≈ 5.01 µg/mL). This solubility at 24 h lies about 2.2-fold lower than the previous one.

A further series relates to HCT-116. The series can be described thus: Growth inhibition of human HCT116 cells after 72 hrs by Alamar blue assay. The series is classed as functional. Conditions: HCT-116, 72 h.
Compound `CC(=O)Nc1cc(Nc2cc(NC3CC3)n3ncc(C#N)c3n2)c(F)cc1C1CC1` yielded a GI50 of 12 nM.

In turn, `CC(=O)Nc1cc(Nc2cc(Nc3cn(CCN(C)C)cn3)n3ncc(C#N)c3n2)ccc1C` displayed a GI50 of 650 nM.

`CC(=O)Nc1cc(Nc2cc(NC3CC3)n3ncc(C#N)c3n2)ncc1C` came in with a GI50 of 300 nM.

With `CC(=O)Nc1cc(Nc2cc(Nc3cn(CCO)cn3)n3ncc(C#N)c3n2)ccc1C`, the GI50 worked out at 40 nM.

`CC(=O)Nc1cc(Nc2cc(NC3CC3)n3ncc(C#N)c3n2)ccc1C(C)C`: the GI50 turned out to be 67 nM. This GI50 lies about 1.7-fold higher than the previous one.

In turn, `CC(=O)Nc1cc(Nc2cc(Nc3ccn(CCN(C)C)n3)n3ncc(C#N)c3n2)ccc1C` registered a GI50 of 70 nM.

For the compound `CC(=O)Nc1cc(Nc2cc(Nc3cn(CCN4CCOCC4)cn3)n3ncc(C#N)c3n2)ccc1C`, the GI50 was 670 nM.

With `CC(=O)Nc1cc(Nc2cc(Nc3ccn(CCO)n3)n3ncc(C#N)c3n2)ccc1C`, the GI50 worked out at 80 nM. Against the preceding compound, the GI50 is about 8.4-fold lower.

In turn, `CC(=O)Nc1cc(Nc2cc(Nc3ccn(CCN4CCOCC4)n3)n3ncc(C#N)c3n2)ccc1C` yielded a GI50 of 970 nM.

The target of another series is Casein kinase II subunit alpha (Homo sapiens, UniProt P68400). The series can be described thus: Inhibition of N-terminal His6X-tagged recombinant human full length casein kinase-2alpha expressed in SF21 cells using BODIPY-FL-RRRDDDSDDD-CONH2 as substrate preincubated for 20 mins measured after 90 mins by mobility shift assay.
Sequence of Casein kinase II subunit alpha (P68400 whole entry): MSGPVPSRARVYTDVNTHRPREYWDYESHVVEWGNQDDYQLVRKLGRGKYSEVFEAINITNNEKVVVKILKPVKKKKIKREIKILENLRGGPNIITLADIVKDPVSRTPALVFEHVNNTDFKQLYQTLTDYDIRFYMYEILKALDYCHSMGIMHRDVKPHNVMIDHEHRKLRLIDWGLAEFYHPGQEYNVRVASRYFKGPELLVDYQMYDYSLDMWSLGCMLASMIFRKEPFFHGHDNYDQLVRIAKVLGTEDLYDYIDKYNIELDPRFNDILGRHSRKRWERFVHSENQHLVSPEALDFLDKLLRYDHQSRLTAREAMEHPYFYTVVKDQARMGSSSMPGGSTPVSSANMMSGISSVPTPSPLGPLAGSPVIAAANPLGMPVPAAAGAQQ
Conditions: not given
Turning to `CC(=O)Nc1cc(Nc2cc(NC3CC3)n3ncc(C#N)c3n2)c(F)cc1C1CC1`, the IC50 was less than 3 nM.

In the case of `CC(=O)Nc1cc(Nc2cc(Nc3cn(CCN(C)C)cn3)n3ncc(C#N)c3n2)ccc1C`, the 50% inhibitory concentration (IC50) is less than 3 nM.

Regarding `CC(=O)Nc1cc(Nc2cc(NC3CC3)n3ncc(C#N)c3n2)cnc1C`, the IC50 is less than 3 nM.

Consider `CC(=O)Nc1cc(Nc2cc(NC3CC3)n3ncc(C#N)c3n2)ncc1C`, for which the concentration for half-maximal inhibition (IC50) is less than 3 nM.

As for `CC(=O)Nc1cc(Nc2cc(Nc3cn(CCO)cn3)n3ncc(C#N)c3n2)ccc1C`, the IC50 was less than 3 nM.

Take `CC(=O)Nc1cc(Nc2cc(NC3CC3)n3ncc(C#N)c3n2)ccc1C(C)C`: the IC50 was less than 3 nM.

`CC(=O)Nc1cc(Nc2cc(Nc3ccn(CCN(C)C)n3)n3ncc(C#N)c3n2)ccc1C`: the IC50 is less than 3 nM.

On to `CC(=O)Nc1cc(Nc2cc(Nc3cn(CCN4CCOCC4)cn3)n3ncc(C#N)c3n2)ccc1C`, for which the IC50 was less than 3 nM.

In the case of `CC(=O)Nc1cc(Nc2cc(Nc3ccn(C)n3)n3ncc(C#N)c3n2)ccc1C`, the IC50 is less than 3 nM.

Consider `CC(=O)Nc1cc(Nc2cc(Nc3ccn(CCO)n3)n3ncc(C#N)c3n2)ccc1C`, for which the IC50 is less than 3 nM.

`CC(=O)Nc1cc(Nc2cc(Nc3ccn(CCN4CCOCC4)n3)n3ncc(C#N)c3n2)ccc1C`: the IC50 was less than 3 nM.

System in another series: not listed separately
The series can be described thus: cells. The following applies: Homo sapiens, HCT-116.
In turn, `CC(=O)Nc1cc(Nc2cc(NC3CC3)n3ncc(C#N)c3n2)c(F)cc1C1CC1` came in with an IC50 of 2 nM.

As for `CC(=O)Nc1cc(Nc2cc(NC3CC3)n3ncc(C#N)c3n2)cnc1C`, half-maximal inhibition (IC50) required 42 nM.

In turn, `CC(=O)Nc1cc(Nc2cc(NC3CC3)n3ncc(C#N)c3n2)ncc1C` yielded an IC50 of 6 nM.

Compound `CC(=O)Nc1cc(Nc2cc(Nc3ccn(C)n3)n3ncc(C#N)c3n2)ccc1C` had an IC50 of 3 nM.

System in another series: not listed separately
The series can be described thus: physchem. The following applies: octanol/water, pH 7.4.
Take `CC(=O)Nc1cc(Nc2cc(NC3CC3)n3ncc(C#N)c3n2)c(F)cc1C1CC1`: the logD at 5 h is 2.8.

Consider `CC(=O)Nc1cc(Nc2cc(Nc3cn(CCN(C)C)cn3)n3ncc(C#N)c3n2)ccc1C`, for which the logD at 5 h is 1.5.

As for `CC(=O)Nc1cc(Nc2cc(NC3CC3)n3ncc(C#N)c3n2)cnc1C`, the logD at 5 h was found to be 2.1.

With `CC(=O)Nc1cc(Nc2cc(NC3CC3)n3ncc(C#N)c3n2)ncc1C`, the logD at 5 h amounted to 2.1.

The compound `CC(=O)Nc1cc(Nc2cc(Nc3cn(CCO)cn3)n3ncc(C#N)c3n2)ccc1C` displayed a logD at 5 h of 1.6.

In the case of `CC(=O)Nc1cc(Nc2cc(NC3CC3)n3ncc(C#N)c3n2)ccc1C(C)C`, the logD at 5 h was 3.

As to `CC(=O)Nc1cc(Nc2cc(Nc3ccn(CCN(C)C)n3)n3ncc(C#N)c3n2)ccc1C`, the logD at 5 h is 2.3.

`CC(=O)Nc1cc(Nc2cc(Nc3cn(CCN4CCOCC4)cn3)n3ncc(C#N)c3n2)ccc1C` had a logD at 5 h of 1.4.

For `CC(=O)Nc1cc(Nc2cc(Nc3ccn(C)n3)n3ncc(C#N)c3n2)ccc1C`, the logD at 5 h amounted to 2.1.

As to `CC(=O)Nc1cc(Nc2cc(Nc3ccn(CCO)n3)n3ncc(C#N)c3n2)ccc1C`, the logD at 5 h is 1.8.

Regarding `CC(=O)Nc1cc(Nc2cc(Nc3ccn(CCN4CCOCC4)n3)n3ncc(C#N)c3n2)ccc1C`, the logD at 5 h turned out to be 1.3.

The values above are taken from ChEMBL document CHEMBL2406966, “Structure and Property Based Design of Pyrazolo[1,5-a]pyrimidine Inhibitors of CK2 Kinase with Activity in Vivo” (ACS Med Chem Lett, 2013).
